Activity calls are given as the source filed them. No cut-off for these calls is given here.
Experiments:
Assay type in all cases: cell-based
[1] = biological target: T1, Short transient receptor potential channel 4 (Mus musculus) (UniProt Q9QUQ5); assay: Agonist activity at mouse TRPC4beta expressed in HEK293 cells co-expressing MOR assessed as increase in intracellular calcium level at 33 uM measured for 2.5 mins by Fluo-8-AM dye-based fluorescence assay
T1 sequence (whole entry): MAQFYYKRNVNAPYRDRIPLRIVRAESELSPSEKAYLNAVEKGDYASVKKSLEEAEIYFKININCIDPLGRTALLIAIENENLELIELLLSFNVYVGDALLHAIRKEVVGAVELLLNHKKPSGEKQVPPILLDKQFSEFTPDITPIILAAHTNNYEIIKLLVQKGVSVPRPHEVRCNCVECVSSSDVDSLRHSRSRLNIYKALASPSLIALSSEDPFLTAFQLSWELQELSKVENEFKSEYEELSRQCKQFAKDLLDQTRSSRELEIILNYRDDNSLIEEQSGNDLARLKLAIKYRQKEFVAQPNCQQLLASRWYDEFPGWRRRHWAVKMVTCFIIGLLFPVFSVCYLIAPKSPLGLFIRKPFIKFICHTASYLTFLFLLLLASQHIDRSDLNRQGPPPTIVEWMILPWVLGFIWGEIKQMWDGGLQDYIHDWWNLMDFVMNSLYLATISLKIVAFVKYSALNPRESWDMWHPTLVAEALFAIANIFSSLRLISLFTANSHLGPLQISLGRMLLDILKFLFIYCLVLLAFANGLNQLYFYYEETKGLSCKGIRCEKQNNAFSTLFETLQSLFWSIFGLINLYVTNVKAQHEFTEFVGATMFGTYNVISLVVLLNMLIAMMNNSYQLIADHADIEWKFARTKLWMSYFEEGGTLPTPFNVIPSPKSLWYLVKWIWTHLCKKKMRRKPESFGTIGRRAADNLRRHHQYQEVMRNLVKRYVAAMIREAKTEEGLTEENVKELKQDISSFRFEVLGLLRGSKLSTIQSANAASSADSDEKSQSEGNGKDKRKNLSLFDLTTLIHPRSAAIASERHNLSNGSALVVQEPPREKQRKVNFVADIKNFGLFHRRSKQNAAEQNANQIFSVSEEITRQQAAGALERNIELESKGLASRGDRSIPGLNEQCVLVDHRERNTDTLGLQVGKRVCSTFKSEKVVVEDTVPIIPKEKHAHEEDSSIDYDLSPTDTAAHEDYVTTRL

[2] = biological target: T2, Short transient receptor potential channel 3 (Homo sapiens, UniProt Q13507); assay: Agonist activity at human TRPC3 expressed in HEK293 cells assessed as induction of membrane depolarization measured for 2.5 mins in presence of 0.5 mM Ca2+ by FLIPR membrane potential dye-based fluorescence assay
T2 sequence (Q13507 whole entry): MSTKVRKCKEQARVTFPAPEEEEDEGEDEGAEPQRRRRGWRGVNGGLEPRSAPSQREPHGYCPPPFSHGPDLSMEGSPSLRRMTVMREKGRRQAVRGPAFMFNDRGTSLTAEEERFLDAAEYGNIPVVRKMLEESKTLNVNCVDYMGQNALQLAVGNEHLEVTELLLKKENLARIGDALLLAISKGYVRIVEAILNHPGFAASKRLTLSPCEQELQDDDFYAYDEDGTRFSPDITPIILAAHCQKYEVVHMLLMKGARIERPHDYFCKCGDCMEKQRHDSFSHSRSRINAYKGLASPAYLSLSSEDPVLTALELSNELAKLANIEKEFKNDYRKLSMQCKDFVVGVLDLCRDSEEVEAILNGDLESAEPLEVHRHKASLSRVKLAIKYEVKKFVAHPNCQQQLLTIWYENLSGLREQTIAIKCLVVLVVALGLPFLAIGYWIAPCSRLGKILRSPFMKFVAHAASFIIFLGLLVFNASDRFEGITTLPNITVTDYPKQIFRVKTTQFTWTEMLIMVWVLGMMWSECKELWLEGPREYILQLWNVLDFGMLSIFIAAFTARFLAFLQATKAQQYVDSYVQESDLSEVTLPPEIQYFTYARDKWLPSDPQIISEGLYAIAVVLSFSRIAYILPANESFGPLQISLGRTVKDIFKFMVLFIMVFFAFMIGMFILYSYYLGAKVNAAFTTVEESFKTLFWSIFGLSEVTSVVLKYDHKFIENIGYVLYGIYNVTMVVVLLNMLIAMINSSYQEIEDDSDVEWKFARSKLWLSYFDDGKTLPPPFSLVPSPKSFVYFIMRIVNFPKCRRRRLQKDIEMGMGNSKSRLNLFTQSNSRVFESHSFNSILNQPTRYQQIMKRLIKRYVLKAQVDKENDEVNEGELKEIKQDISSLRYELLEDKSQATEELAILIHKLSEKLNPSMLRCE
How it was run: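 HEK293 cells stably expressing human TRPC3, run on a FlexStation at 32 °C. Loaded with FMP dye, or Fluo-type Ca2+ dye with 2 mM probenecid. Extracellular NaCl/HEPES saline, pH 7.4, with 2 mM Ca2+ (standard) or 0.5 mM Ca2+. Read as F/F0. In 0.5 mM Ca2+, FMP EC50 from a Hill fit, n = 6.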

[3] = biological target: T1, Short transient receptor potential channel 4 (Mus musculus); assay: Agonist activity at mouse TRPC4beta expressed in HEK293 cells co-expressing MOR assessed as induction of membrane depolarization at 33 uM measured for 2.5 mins by FLIPR membrane potential dye-based fluorescence assay
[4] = biological target: T3, Short transient receptor potential channel 4 (Mus musculus, UniProt Q9QUQ5); assay: Antagonist activity at mouse TRPC4beta expressed in HEK293 cells co-expressing MOR decrease in DAMGO-evoked intracellular calcium level by Fluo-8-AM dye-based fluorescence assay
T3 sequence (Q9QUQ5 whole entry): T1 sequence (whole entry)
How it was run: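 MOR/TRPC4β HEK293 cells loaded with Ca2+ dye. Compound given before 1 μM DAMGO. IC50 estimated from one experiment in triplicate.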

For `Cc1nn2c(O)cc(C3CCN(C(=O)OCc4ccccc4)CC3)nc2c1-c1ccc(F)cc1`, the Activity [1] was “inactive”, the EC50 [2] was 236 nM and the Activity [3] was “inactive”. The IC50 [4] was “Not Active”.

`Cc1nn2c(O)cc(C3CCN(C(=O)OCc4ccccc4)CC3)nc2c1-c1ccc(Cl)cc1` was tested, and the Activity [1] was “inactive”, the EC50 [2] was 138 nM and the Activity [3] was “inactive”. The IC50 [4] was “Not Active”.

With `CCOC(=O)N1CCC(c2cc(O)n3nc(C)c(-c4ccc(F)cc4)c3n2)CC1` the Activity [1] was “inactive”, the EC50 [2] was 450 nM and the Activity [3] was “inactive”. For the same compound, the IC50 [4] was “Not Active”.

For `CCOC(=O)N1CCC(c2cc(O)n3nc(C)c(-c4ccc(C(F)(F)F)cc4)c3n2)CC1`, the Activity [1] was “inactive”, the Activity [3] was “inactive” and the IC50 [4] was “Not Active”.

— ChEMBL document CHEMBL4014306, “Pyrazolopyrimidines as Potent Stimulators for Transient Receptor Potential Canonical 3/6/7 Channels” (J Med Chem, 2017)
